# Results collected from several papers.
# Each line is one published result; the experiments were not run side by side.
# Matrix: Caco-2
SMILES,conditions,endpoint,value
CCC(=O)N[C@H]1Cc2cccc(C(=O)O)c2OB1O,"5 µM, 2 h, pH 7.4",Papp B→A,0.15 ×10⁻⁶ cm/s
CCOC(=O)[C@@]12C[C@@H]1[C@@H](n1ccc3c(NC)nc(C#Cc4ccc(Cl)s4)nc31)[C@H](O)[C@@H]2O,"10 µM, 2 h, pH 7.4",Papp B→A,22.2 ×10⁻⁶ cm/s
COc1cccc2c(-c3ccccc3)cc(-c3ccc(-c4ccc(C(=O)O)cc4)[nH]3)nc12,,Papp B→A,7.44 ×10⁻⁶ cm/s
C[C@H]1O[C@@H](O[C@H]2[C@@H](O)C[C@H](O[C@H]3[C@@H](O)C[C@H](O[C@H]4CC[C@@]5(C)[C@H](CC[C@@H]6[C@@H]5C[C@@H](O)[C@]5(C)[C@@H](C7=CC(=O)OC7)CC[C@]65O)C4)O[C@@H]3C)O[C@@H]2C)C[C@H](O)[C@@H]1O,"10 µM, 2 h, pH 7.4",Papp B→A,9.63 ×10⁻⁶ cm/s
COc1cc(Cl)c(C(=O)N[C@@H](CN[C@H]2CC[C@@H](N)CC2)Cc2ccc(C#N)cc2)cc1-c1ccc(CN[C@H](C)c2ccc(C)cc2)o1,"2 µM, 2 h, pH 7.2",Papp B→A,1.1 ×10⁻⁶ cm/s
CCn1c(=O)c2c(nc(S)n2C)n(C)c1=O,"10 µM, 2 h",Papp B→A,7 ×10⁻⁶ cm/s
N#C[C@H](C[C@@H]1CCCNC1=O)NC(=O)[C@H](CC1CC1)NC(=O)c1cc2cccc(Cl)c2[nH]1,,Papp,0.36 ×10⁻⁶ cm/s
O=C(c1cc(Cc2n[nH]c(=O)c3ccccc23)ccc1F)N1CCN(C(=O)C2CC2)CC1,,Papp,7.75 ×10⁻⁶ cm/s
C[C@H]1O[C@@H](O[C@H]2[C@@H](O)C[C@H](O[C@H]3[C@@H](O)C[C@H](O[C@H]4CC[C@@]5(C)[C@H](CC[C@@H]6[C@@H]5C[C@@H](O)[C@]5(C)[C@@H](C7=CC(=O)OC7)CC[C@]65O)C4)O[C@@H]3C)O[C@@H]2C)C[C@H](O)[C@@H]1O,,Papp B→A,14 ×10⁻⁶ cm/s
O=c1c(O[C@@H]2O[C@H](CO)[C@@H](O)[C@H](O)[C@H]2O)c(-c2ccc(O)c(O)c2)oc2cc(O)cc(O)c12,"1 mg/mL, pH 7.4",Papp,2.05 ×10⁻⁶ cm/s
CCN1C(=O)N(c2c(F)c(OC)cc(OC)c2F)Cc2cnc3[nH]c(CN4CCOCC4)cc3c21,50 µM,Papp,11 ×10⁻⁶ cm/s
CCCCN1C(=O)[C@@H]([C@@H](O)C2CCCCC2)NC(=O)C12CCN(Cc1ccc(Oc3ccc(C(=O)O)cc3)cc1)CC2.Cl,,Papp,1.6 ×10⁻⁶ cm/s
CCC(C)n1ncn(-c2ccc(N3CCN(c4ccc(OCC5COC(Cn6cncn6)(c6ccc(Cl)cc6Cl)O5)cc4)CC3)cc2)c1=O (stereo not shown),"1 µM, pH 7.4",Papp,1.5 to 2.5 ×10⁻⁶ cm/s
Cn1c(=O)c2c(nc(S)n2C)n(C)c1=O,"10 µM, 2 h",Papp B→A,3 ×10⁻⁶ cm/s
C[C@@H]1O[C@@H](OC[C@H]2O[C@@H](Oc3c(-c4ccc(O)c(O)c4)oc4cc(O)cc(O)c4c3=O)[C@H](O)[C@@H](O)[C@@H]2O)[C@H](O)[C@H](O)[C@H]1O,"1 mg/mL, pH 7.4",Papp,24.5 ×10⁻⁶ cm/s
CNC(=C[N+](=O)[O-])NCCSCc1ccc(CN(C)C)o1,,Papp B→A,2 ×10⁻⁶ cm/s
